A selection: hits, their analogues and other compounds. The true share with any hit is near 2.3%.
OXTR potentiator: potentiators of human oxytocin receptor; activation, % at 3 µM; P30559; CHO-OTR cells, Fluo-8 calcium fluorescence, potentiator mode; 0% = oxytocin EC15, 100% = EC100; 0.061% of 320,000 active;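 active = activation above that plate's cutoff, the mean activation of tested compounds plus 3 SD, cut at about 6.6% in these data, passing the limit was not always enough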;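 note: 100% uses oxytocin at 75 nM as the full agonist control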
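Assay system: CHO-OTR cells, human receptor / Also added: oxytocin at about EC15, sub-maximal agonist stimulus / Dosing: single dose, 3.0 µM nominal final compound concentration / Incubation: 6 min pre-incubation, 100 s read / Technique: Fluo-8 calcium dye fluorescence / Read-out: % activation vs EC15 and EC100 oxytocin / Benchmarks: EC15 oxytocin low, 75 nM oxytocin high / Replicates: singlicate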
TAAR1 antag: human TAAR1 antagonism | Q96RJ0 | CHO RD-HGA16 TAAR1, Fluo-8 calcium fluorescence, antagonist | inhibition, % at 3 µM | 1.5% of 360,000 active;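 active = inhibition above a per-plate cutoff, the mean inhibition of test compounds on that plate plus 3 SD, cut at about 49% in these data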;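 note: 0% = DMSO plus EC80 beta-PEA response and 100% = DMSO alone without agonist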
Target sequence (Q96RJ0 whole entry, looked up): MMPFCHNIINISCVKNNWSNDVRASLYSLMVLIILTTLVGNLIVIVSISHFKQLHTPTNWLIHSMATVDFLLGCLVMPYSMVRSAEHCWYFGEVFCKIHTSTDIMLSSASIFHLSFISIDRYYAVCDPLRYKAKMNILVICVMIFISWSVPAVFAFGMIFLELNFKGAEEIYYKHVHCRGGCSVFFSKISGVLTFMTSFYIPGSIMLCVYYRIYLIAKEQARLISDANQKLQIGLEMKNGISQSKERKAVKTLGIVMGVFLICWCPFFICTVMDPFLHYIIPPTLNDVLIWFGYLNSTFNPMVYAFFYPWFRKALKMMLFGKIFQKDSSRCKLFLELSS
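Test system: RD-HGA16 CHO cells with stable hTAAR1 and Gα16 / Probe or stimulus: EC80 β-phenethylamine stimulus / Times: seeding 17-24 h prior, 75-min 37 °C, 30-min RT dye loading / Detection: Fluo-8 calcium-sensitive fluorescence / Read-out basis: % inhibition scaled between DMSO and EC80 PEA controls / Repeats: singlicate, one well per test compound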
TAAR1 ag: human TAAR1 agonism | Q96RJ0 | CHO RD-HGA16 TAAR1, Fluo-8 calcium fluorescence; vehicle wells 0%, saturating PEA agonist 100% | activation, % at 3 µM | 0.99% of 360,000 active | AID 624467;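 active = activation above the mean activation of all test compounds in the run plus 3 SD, cut at about 38% in these data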
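Benchmarks: low control DMSO, high control PEA (EC100); System: CHO RD-HGA16 cells carrying human TAAR1 plus Gα16; Detection: Fluo-8 fluorescence, 5 s baseline then 140 s kinetic read; Schedule: 17-24 h plating, Fluo-8 75 min 37 °C, 30 min RT; Read-out basis: % activation from peak over basal fluorescence ratio, DMSO-to-PEA scaled.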
V1aR counter: counter-screen for oxytocin receptor agonists: human V1a receptor agonists; P37288; CHO-V1R cells, Fluo-8 calcium fluorescence, agonist mode; 0% DMSO, 100% 3 nM vasopressin; activation, % at 3 µM; 0.25% of 320,000 active; AID 2797;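 active = activation above the mean activation of all tested compounds plus 3 SD, per screening run, cut at about 20% in these data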;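 note: signal is peak over basal fluorescence ratio across a 100 second FLIPR read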
OXTR agonist: human OXTR agonism; P30559; CHO-OTR cells, Fluo-8 calcium fluorescence; normalized: DMSO 0%, oxytocin 100%; activation, % at 3 µM; AID 2435; 0.32% of 320,000 active;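 active = activation above the mean of all tested compounds plus 3 SD, cutoff set per screening run, cut at about 20% in these data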;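 note: peak over basal fluorescence ratio from a 100 s FLIPR kinetic read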
TAAR1 ag confirm: confirmation of human TAAR1 agonists | shares compounds with TAAR1 ag | CHO RD-HGA16 TAAR1, Fluo-8 calcium fluorescence; scaled: DMSO 0%, maximal phenethylamine 100% | activation, % at 3 µM | 82% of 2,400 active | AID 651783;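 active = activation above a cutoff set at the run's mean compound activation plus 3 SD, cut at about 39% in these data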
Ga16 nonsel ag: nonselective agonist in parental cells, TAAR1 agonist counter-screen. activation, % at 3 µM. 50% of 2,400 active. CHO-Ga16 parental, Fluo-8 calcium fluorescence; normalized to maximal ATP response, DMSO zero. shares compounds with TAAR1 ag;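 active = activation above the run cutoff, the mean activation over all tested wells plus 3 SD, cut at about 12% in these data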;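 note: 0% = DMSO wells and 100% = maximal ATP response on the peak over basal ratio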
TAAR1 desensitize: TAAR1 response desensitization, agonist counter-screen; 46% of 2,400 active; shares compounds with TAAR1 ag; CHO RD-HGA16 hTAAR1, Fluo-8 calcium, beta-PEA response inhibition; inhibition, % at 3 µM;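 active = inhibition above the run cutoff, the mean inhibition of all test compounds plus 3 SD, cut at about 49% in these data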;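 note: beta-PEA stimulus applied at its EC80; loss of beta-PEA calcium signal after compound pretreatment read as receptor desensitization; 0% = DMSO with beta-PEA at EC80 and 100% = DMSO alone without agonist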
Ga16 nonsel ant: nonselective Ga16 antagonist in TAAR1 agonist counter-screen. shares compounds with TAAR1 ag. inhibition, % at 3 µM. 39% of 2,400 active. CHO-Ga16 ATP-induced calcium, Fluo-8 fluorescence;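 active = inhibition above the plate's mean compound inhibition plus 3 SD, computed per plate, cut at about 22% in these data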;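 note: 0% = EC80 ATP with DMSO and 100% = DMSO wells without ATP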
An asterisk follows results filed as active; nt = no result shown.

SMILES	OXTR potentiator	TAAR1 antag	TAAR1 ag	V1aR counter	OXTR agonist	TAAR1 ag confirm	Ga16 nonsel ag	TAAR1 desensitize	Ga16 nonsel ant
CC(=O)c1cnc2c(-c3ccccc3)c(C(F)(F)F)nn2c1C	-10	-1	13	-1	-2	nt	nt	nt	nt
Cc1ccccc1C(=O)N[C@H](C(=O)N1CCC[C@H]1C(=O)NCCc1ccccc1Cl)C(C)C	nt	71*	57*	nt	nt	91*	-1	95*	10
O=C(COC(=O)c1cc(Br)ccc1O)Nc1ccc2c(c1)OCO2	-10	70*	75*	4	5	44*	36*	48	40*
CCOc1ccc(NC(=O)Nc2nnc(CC(=O)NCc3ccccc3)s2)cc1	-7	-1	9	0	-1	nt	nt	nt	nt
CC(=C/c1ccccc1)/C=N/n1cnnc1	-17	25	96*	0	11	37	59*	19	17
CCOC(=O)c1sc(NC(=O)C2CCCCC2)nc1C	-4	11	6	-2	-3	nt	nt	nt	nt
Cc1ccc(NS(=O)(=O)c2ccc(C(=O)OCC(=O)Nc3cc(C)on3)cc2)cc1	nt	7	72*	nt	nt	72*	35*	50*	37*
O=C(Nc1cccc(-c2nnc(-c3ccco3)o2)c1)c1ccccc1	-4	36	9	-1	-1	nt	nt	nt	nt
CCCCOCC1CN(Cc2ccccc2OC)S(=O)(=O)c2cc(Cl)ccc2O1 (centres undefined)	nt	-3	1	nt	nt	nt	nt	nt	nt
O=C1NCCN(Cc2ccc(Cl)c(F)c2)C1CC(=O)N1CCc2ccccc2C1 (centres undefined)	-1	11	60*	1	0	92*	1	46	5
CC1CCc2c(sc(NS(=O)(=O)c3ccccc3)c2C(=O)OC(C)C)C1 (centres undefined)	-7	17	43*	0	3	24	19*	26	26*
CCN1CN(CCc2ccccc2)CNC1=S	0	nt	nt	2	1	nt	3	nt	8
O=C(NNc1ccccc1[N+](=O)[O-])Nc1ccccc1	7	nt	nt	0	1	nt	nt	nt	nt
c1ccc(C[C@H]2CN=C(Nc3ccccc3)N2CCCC2CCCCC2)cc1	-2	-2	47*	1	3	20	3	13	13
O=C(NCN1CCc2ccccc2C1)c1ccccc1	-18	54*	82*	0	0	50*	1	21	5
COc1ccccc1NC(=O)C(=O)NCC(c1ccco1)N1CCc2ccccc2C1 (centres undefined)	-8	25	83*	0	0	64*	1	8	4
C[C@H]1CN([C@@H](C)CO)C(=O)c2cccc(NC(=O)Nc3ccc(C(F)(F)F)cc3)c2O[C@H]1CN(C)C	-7	5	8	2	0	nt	nt	nt	nt
CS(=O)(=O)N1CCN(C(=O)c2cc(-c3ccccc3)nc3ccccc23)CC1	-6	12	11	2	3	nt	nt	nt	nt
N#CCC(=O)Nc1ccc(C(=O)Nc2cccnc2)cc1	-6	-13	1	0	-1	nt	nt	nt	nt
COC(=O)[C@@H](N[C@H](/C=C/c1ccccc1)[C@@H](O)Cc1ccccc1)C(C)C	nt	-4	-3	nt	nt	nt	nt	nt	nt

Screens from PubChem.
